This is an account of results in ChEMBL document CHEMBL2390925, “Further studies on 2-arylacetamide pyridazin-3(2H)-ones: design, synthesis and evaluation of 4,6-disubstituted analogs as formyl peptide receptors (FPRs) agonists” (Eur J Med Chem, 2013).

Series [1] concerns the target T1, fMet-Leu-Phe receptor (Homo sapiens) (UniProt P21462).
T1 sequence (whole entry): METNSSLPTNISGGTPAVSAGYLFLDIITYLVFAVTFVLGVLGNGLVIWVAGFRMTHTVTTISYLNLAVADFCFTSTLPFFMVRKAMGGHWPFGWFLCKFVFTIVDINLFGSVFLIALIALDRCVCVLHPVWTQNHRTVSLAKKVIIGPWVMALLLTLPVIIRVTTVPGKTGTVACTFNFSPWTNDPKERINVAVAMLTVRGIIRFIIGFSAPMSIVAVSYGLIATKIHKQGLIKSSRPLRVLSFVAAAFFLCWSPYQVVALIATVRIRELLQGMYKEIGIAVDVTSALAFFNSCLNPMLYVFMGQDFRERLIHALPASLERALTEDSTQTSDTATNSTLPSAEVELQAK
As to the kind of experiment: Agonist activity at FPR1 (unknown origin) transfected in human HL60 cells assessed as induction of Ca2+ mobilization relative to fMLF. Format: functional, cell-based. The conditions noted are these: HL-60. The procedure, abridged: (§1)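 Same Fluo-4 Ca2+ flux in transfected HL-60 cells. The peak fluorescence change over baseline was normalized to 5 nM fMLF for FPR1 cells and to 5 nM WKYMVm for FPR2 and FPR3 cells, each taken as 100%. Efficacy was read from 5–6 point dose-response curves.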
(Calcium assays in cells follow changes in intracellular calcium, usually with a dye or a luminescent sensor.)

In series [2] the target is T2, N-formyl peptide receptor 3 (Homo sapiens, UniProt P25089).
T2 sequence (P25089 whole entry): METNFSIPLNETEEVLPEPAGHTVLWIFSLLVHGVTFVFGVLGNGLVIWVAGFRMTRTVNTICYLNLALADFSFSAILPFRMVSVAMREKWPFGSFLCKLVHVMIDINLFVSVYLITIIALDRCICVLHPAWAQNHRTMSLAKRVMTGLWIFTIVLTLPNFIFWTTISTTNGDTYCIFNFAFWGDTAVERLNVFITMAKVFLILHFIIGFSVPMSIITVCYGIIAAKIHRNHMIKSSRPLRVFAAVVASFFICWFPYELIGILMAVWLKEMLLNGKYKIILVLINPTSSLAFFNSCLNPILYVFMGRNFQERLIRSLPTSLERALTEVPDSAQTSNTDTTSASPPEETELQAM
The experiment in a line: Agonist activity at FPR3 (unknown origin) transfected in human HL60 cells assessed as induction of Ca2+ mobilization. Format: cell-based, HL-60.

The target of series [3] is T3, N-formyl peptide receptor 2 (Homo sapiens) (UniProt P25090).
T3 sequence (whole entry): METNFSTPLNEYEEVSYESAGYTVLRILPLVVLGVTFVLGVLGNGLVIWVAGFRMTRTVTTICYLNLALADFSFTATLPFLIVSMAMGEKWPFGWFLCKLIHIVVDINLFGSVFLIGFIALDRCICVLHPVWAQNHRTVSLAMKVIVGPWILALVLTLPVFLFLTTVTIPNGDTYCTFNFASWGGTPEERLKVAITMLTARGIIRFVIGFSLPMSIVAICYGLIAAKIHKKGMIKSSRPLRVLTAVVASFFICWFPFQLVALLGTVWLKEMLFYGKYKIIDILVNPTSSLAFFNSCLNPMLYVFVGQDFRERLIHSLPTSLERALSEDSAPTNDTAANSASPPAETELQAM
As to the kind of experiment: Agonist activity at FPR2 (unknown origin) transfected in human HL60 cells assessed as induction of Ca2+ mobilization relative to WKYMVm. The conditions noted are these: HL-60. Format: functional, cell-based. The procedure, abridged:
as §1

The target of series [4] is fMet-Leu-Phe receptor 1/2 (Homo sapiens) (UniProt P21462+P25090). As to the kind of experiment: Agonist activity at FPR1/FPR2 in human neutrophils assessed as induction of Ca2+ mobilization relative to fMLF. Format: functional. The gist of the method: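 Neutrophils from healthy donors were isolated by dextran sedimentation, Histopaque 1077 gradient and hypotonic red cell lysis. […] Peak response was normalized to 5 nM fMLF as 100%. EC50 comes from 5–6 point curves, mean of three experiments with different donors.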

In series [5] the test system is HL-60. The experiment in a line: Cytotoxicity against human wild type HL60 cells at 5 to 20 uM after 60 mins by CellTitre-Glo luminescent assay. It is filed as cell-based. The conditions noted are these: hl-60, 1 h. The procedure, abridged: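 Wild-type HL-60 cells at 3×10^4 cells/well were exposed to 5, 10 or 20 µM compound for 60 min at 37 °C in 5% CO2. Samples were equilibrated to room temperature for 30 min before the CellTiter-Glo luminescence read. Triplicate samples; the experiment was representative of two.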

A further series deals with Neutrophil. The experiment in a line: Induction of chemotaxis in human neutrophils assessed as cell migration after 60 mins by CellTitre-Glo luminescent assay. It is filed as functional, cell-based. The conditions noted are these: 1 h. The gist of the method:
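Migration ran 60 min at 37 °C in 5% CO2. Migrated cells were counted by ATP luminescence against a neutrophil standard curve and expressed as % of spontaneous migration. EC50 comes from nonlinear regression of dose-response curves.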

In the next series the target is T4, fMet-Leu-Phe receptor (Homo sapiens, UniProt P21462).
T4 sequence (P21462 whole entry): T1 sequence (whole entry)
As to the kind of experiment: Agonist activity at FPR1 (unknown origin) transfected in human HL60 cells assessed as induction of Ca2+ mobilization. It is filed as functional, cell-based, HL-60.

Series [6] relates to HL-60. The experiment in a line: Effect on Ca2+ mobilization in human wild type HL60 cells. It is filed as functional, cell-based. The procedure, abridged: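 Wild-type, non-transfected HL-60 cells, grown without G418, were run in the same Fluo-4 Ca2+ flux assay. Fluorescence was monitored every 5 s for 240 s at room temperature.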
For series [7], the target named is T5, N-formyl peptide receptor 2 (Homo sapiens, UniProt P25090).
T5 sequence (P25090 whole entry): T3 sequence (whole entry)
The experiment in a line: Agonist activity at FPR2 (unknown origin) transfected in human HL60 cells assessed as induction of Ca2+ mobilization. Format: functional, cell-based, HL-60.

Series [8] addresses T6, fMet-Leu-Phe receptor 1/2 (Homo sapiens, UniProt P21462+P25090).
T6 sequence (P21462 whole entry): T1 sequence (whole entry)
T6 sequence (P25090 whole entry): T3 sequence (whole entry)
The experiment in a line: Agonist activity at FPR1/FPR2 in human neutrophils assessed as induction of Ca2+ mobilization. It is filed as functional.

For orientation: EC50 means the concentration needed to bring the measured effect to its halfway point. Regarding `COc1ccc(Nc2c(C(C)=O)c(C)nn(CC(=O)Nc3ccc(Br)cc3)c2=O)cc1`, the Efficacy was 75% in [1], 90% in series [3] and 110% in series [4]. Besides, the 50% effective concentration (EC50) in series [2] was greater than 50 µM; in the series on Neutrophil, 2.7 µM; at fMet-Leu-Phe receptor, 13.5 µM; with HL-60 [6] it was greater than 50 µM; in series [7], 1.7 µM; in series [8] it was 3.9 µM. Besides, the Activity result in the series with HL-60 [5] is listed as “Non-toxic”.
